Measurements taken from ChEMBL document CHEMBL1821616, “New insights into the structural requirements for pro-apoptotic agents based on 2,4-diaminoquinazoline, 2,4-diaminopyrido[2,3-d]pyrimidine and 2,4-diaminopyrimidine derivatives” (Eur J Med Chem, 2011).
The source made the active and inactive calls. No cut-off for these calls is given here.

Tests used:
T-24 [1] = experiment: Cytotoxicity against human T24 cells after 72 hrs by neutral red dye assay; format: functional, cell-based; settings: T-24, 72 h
Summary of the method: (§1)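 Human tumour cells were grown as monolayers with 10% FBS and penicillin/streptomycin at 37 °C in 5% CO2 (HT-29 and T-24 in McCoy's, MDA-MB-231 in Leibovitz). They were exposed to compound in DMSO (≤0.5% v/v final) at screening concentrations of 20 and 100 μM for 72 h and read by neutral red uptake. Survival is relative to cells given DMSO only, in triplicate.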

HT-29 [2] = experiment: Cytotoxicity against human HT-29 cells after 72 hrs by neutral red dye assay; format: functional, cell-based; settings: HT-29, 72 h; summary of the method: as §1
MDA-MB-231 [3] = experiment: Cytotoxicity against human MDA-MB-231 cells after 72 hrs by neutral red dye assay; format: functional, cell-based; settings: MDA-MB-231, 72 h; summary of the method: as §1
T-24 [4] = experiment: Cytotoxicity against human T24 cells assessed as cell survival at 100 uM after 72 hrs by neutral red dye assay; format: functional; settings: T-24, 72 h, read-out: Survival
Summary of the method: (§2)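 HT-29 and T-24 cells were grown in McCoy's medium and MDA-MB-231 in Leibovitz, each with 10% FBS plus penicillin/streptomycin, as monolayers at 37 °C in 5% CO2. Compounds in DMSO (≤0.5% v/v final) were applied for 72 h. Survival was read by neutral red uptake against 0.5% DMSO-treated cells, as the mean of triplicates.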

HT-29 [5] = experiment: Cytotoxicity against human HT-29 cells assessed as cell survival at 100 uM after 72 hrs by neutral red dye assay; format: functional; settings: HT-29, 72 h, read-out: Survival; summary of the method: as §2
MDA-MB-231 [6] = experiment: Cytotoxicity against human MDA-MB-231 cells assessed as cell survival at 100 uM after 72 hrs by neutral red dye assay; format: functional; settings: MDA-MB-231, 72 h, read-out: Survival; summary of the method: as §2
T-24 [7] = experiment: Induction of apoptosis in human T24 cells assessed as DNA fragmentation after 48 hrs by ELISA relative to control; format: functional
Summary of the method: (§3)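 DNA fragmentation was measured with the Cell Death Detection ELISA Plus kit after treatment of cultured tumour cells. The signal is expressed relative to untreated control cultures, which are set to 1.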

HT-29 [8] = experiment: Induction of apoptosis in human HT-29 cells assessed as DNA fragmentation after 48 hrs by ELISA relative to control; format: functional; summary of the method: as §3
MDA-MB-231 [9] = experiment: Induction of apoptosis in human MDA-MB-231 cells assessed as DNA fragmentation after 24 hrs by ELISA relative to control; format: functional; summary of the method: as §3
[10] = Cytotoxicity against human CRL8799 cells assessed as cell survival at 20 to 100 uM after 72 hrs by neutral red dye assay; format: cell-based; settings: read-out: Survival
Summary of the method: (§4)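 The non-tumoral lines were grown with 10% FBS plus penicillin/streptomycin, as monolayers at 37 °C in 5% CO2: CRL-8799 in MEG medium and CRL-11233 in BEGM. Compounds in DMSO (≤0.5% v/v final) were applied for 72 h. Survival was read by neutral red uptake against 0.5% DMSO solvent-treated controls, as the mean of triplicates.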

[11] = Cytotoxicity against human CRL11233 cells assessed as cell survival at 20 to 100 uM after 72 hrs by neutral red dye assay; format: cell-based; settings: read-out: Survival; summary of the method: as §4
HT-29 [12] = experiment: Induction of apoptosis in human HT-29 cells assessed as caspase3 activation at IC50 after 48 hrs by FACS analysis relative to control; format: functional
Summary of the method: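 Active caspase-3 was detected by flow cytometry with a FITC anti-active-caspase-3 antibody kit, with readings at 14, 24 and 48 h. Treated cells were compared with untreated control cells. Results are scored as (+) for an increase of about 50% and (++) for a larger rise.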

Structure (SMILES) | IC50 (T-24 [1]) | IC50 (HT-29 [2]) | IC50 (MDA-MB-231 [3]) | viability at 100 µM (T-24 [4]) | viability at 100 µM (HT-29 [5]) | viability at 100 µM (MDA-MB-231 [6]) | fold change (FC) (T-24 [7]) | Activity (HT-29 [8]) | fold change (FC) (MDA-MB-231 [9]) | viability at 72 h, up to 100 µM [10] | viability at 72 h, up to 100 µM [11] | Activity (T-24 [7]) | fold change (FC) (HT-29 [8]) | Activity (MDA-MB-231 [9]) | Activity (HT-29 [12])
CCCCCCNc1nc(NCCCCCC)c2cccnc2n1 | 4.6 µM | 4.23 µM | 2.1 µM | < 45% | < 45% | < 45% |  |  |  |  |  |  |  |  | 
Cc1ccc(CNc2nc(NCc3ccc(C)cc3)c3cccnc3n2)cc1 | 5 µM | 7.5 µM | 3.2 µM | < 45% | < 45% | < 45% | 2.7 | inactive | 4 | 95% | 100% |  |  |  | 
CCCCNc1nc(SC(C)C)nc2ncccc12 | 12.3 µM | 32.1 µM | 15.7 µM | < 45% | < 45% | < 45% |  | inactive | 1.3 |  |  | inactive |  |  | 
CCCCNc1nc(SCC)nc2ncccc12 | 20.9 µM | 25.3 µM | 9.2 µM | < 45% | < 45% | < 45% | 1.5 |  | 2.2 |  |  |  | 1.2 |  | 
CCCCNc1nc(NCCCC)c2ccccc2n1 | 19.3 µM | 6.96 µM | 1.09 µM | < 45% | < 45% | < 45% |  |  |  | 4% | 1% | inactive | 1.5 | inactive | 
CCCCCCNc1nc(SCC)nc2ncccc12 | 5.9 µM | 22.5 µM | 1.4 µM | < 45% | < 45% | < 45% | 1.5 |  | 3.3 |  |  |  | 8.1 |  | 75%
COc1ccc(CNc2ccnc(NCc3ccc(OC)cc3)n2)cc1 | 18.7 µM | 12.6 µM | 1.5 µM | < 45% | < 45% | < 45% | 1.5 |  | 2.4 | 0% |  |  | 1.9 |  | 
CCNc1nc(SCC)nc2ncccc12 | 20.1 µM | 26.2 µM | 18.7 µM | < 45% | < 45% | < 45% | 1.3 | inactive | 2 |  |  |  |  |  | 
Clc1ccc(CNc2nc(NCc3ccc(Cl)cc3)c3ccccc3n2)cc1 | 6.41 µM | 5.89 µM | 4.26 µM | < 45% | < 45% | < 45% | 2 | inactive |  | 0% | 0% |  |  | inactive | 
Cc1ccc(CNc2ccnc(NCc3ccc(C)cc3)n2)cc1 | 22.2 µM | 14.9 µM | 19.1 µM | < 45% | < 45% | < 45% | 4.8 |  | 1.5 | 6% | 1% |  | 2 |  | 
CCCCCCNc1nc(NCCCCCC)c2ccccc2n1 | 23.3 µM | 5.81 µM | 7.56 µM | < 45% | < 45% | < 45% |  | inactive |  | 2% | 0% | inactive |  | inactive | 
CCCCCCNc1nc(SCCCCC)nc2ncccc12 | 18.5 µM | 18.4 µM | 9 µM | < 45% | < 45% | < 45% |  | inactive |  |  |  | inactive |  |  | 
CCCCCNc1nc(NCCCCC)c2cccnc2n1 | 0.7 µM | 0.58 µM | 1.2 µM | < 45% | < 45% | < 45% | 4.4 |  | 2.8 | 100% | 54% |  | 0.9 |  | 
c1ccc(CCNc2ccnc(NCCc3ccccc3)n2)cc1 | 9.14 µM | 6.97 µM | 3.01 µM | < 45% | < 45% | < 45% | 1.2 | inactive | 1.3 | 5% | 5% |  |  |  | 
c1ccc2c(CCNc3nc(NCCc4c[nH]c5ccccc45)c4cccnc4n3)c[nH]c2c1 | 7.7 µM | 3 µM | 5.1 µM | < 45% | < 45% | < 45% |  |  |  | 56% |  | inactive | 3 | inactive | 75%
Clc1ccc(CNc2ccnc(NCc3ccc(Cl)cc3)n2)cc1 | 8.5 µM | 9.8 µM | 2 µM | < 45% | < 45% | < 45% |  |  | 2.2 | 0% |  | inactive | 2.7 |  | 
CCCNc1nc(NCCC)c2ccccc2n1 | 28.9 µM | 18.9 µM | 4.43 µM | < 45% | < 45% | < 45% | 2 | inactive |  | 0% | 66% |  |  | inactive | 
Clc1ccc(CNc2nc(NCc3ccc(Cl)cc3)c3cccnc3n2)cc1 | 11 µM | 15 µM | 8.3 µM | < 45% | < 45% | < 45% | 1.9 | inactive | 1.3 | 0% | 100% |  |  |  | 
Cc1ccc(CNc2nc(NCc3ccc(C)cc3)c3ccccc3n2)cc1 | 15.4 µM | 4.42 µM | 5.47 µM | < 45% | < 45% | < 45% | 4.3 |  |  | 13% | 33% |  | 5.2 | inactive | 
CCCCCCNc1nc(SC(C)C)nc2ncccc12 | 15.8 µM | 20.2 µM | 4.5 µM | < 45% | < 45% | < 45% | 1.6 |  | 2.9 |  |  |  |  |  | 
CCCCCCCNc1nc(SC(C)C)nc2ncccc12 | 8 µM | 24.4 µM | 7 µM | < 45% | < 45% | < 45% | 1.5 | inactive |  |  |  |  |  |  | 
Brc1ccc(CCNc2nc(NCCc3ccc(Br)cc3)c3cccnc3n2)cc1 | 11.5 µM | 4.1 µM | 2.7 µM | < 45% | < 45% | < 45% | 1.5 |  |  | 90% | 100% |  | 7.2 | inactive | 
CCCCNc1nc(SCCCC)nc2ncccc12 | 10.6 µM | 13.6 µM | 8.4 µM | < 45% | < 45% | < 45% | 3.7 | inactive |  |  |  |  |  |  | 
